What all share (type): ADME
The species entered for series [1] is Mus musculus. The series can be described thus: In vitro level of metabolite in mice liver microsomes at 0 hours; ND is Not Detected (< 8 ug/vessel). In a few lines: (§1)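 Time-zero control: the reaction was stopped right after phencyclidine was added to the mouse (male ICR) liver 12500g supernatant plus NADP-regenerating cofactor mix. Metabolites were quantified by GLC or HPLC with internal standards (N-benzylphenylalanine or ketamine), using calibration curves from spiked microsomal mixtures.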
For orientation: Microsomes from liver hold many membrane-bound enzymes, among them those of drug oxidation.

The species entered for series [2] is Mus musculus. Briefly: In vitro level of metabolite in mice liver microsomes at 1 hour; ND is Not Detected (< 8 ug/vessel). The essentials: (§2)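 12500g liver supernatant from 10 male ICR mice (homogenized in ice-cold pH 7.4 Tris with 0.15 M KCl; stored -70 °C, used within 15 h). Incubated with phencyclidine and NADP/glucose 6-phosphate/nicotinamide/MgSO4 cofactor at 37 °C, 120 osc/min, 100% O2. Metabolites measured by GLC (N-benzylphenylalanine internal standard, nitrogen detector) or HPLC (ketamine internal standard), calibrated by spiking microsomal blanks.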

The species named for series [3] is Mus musculus. The series can be described thus: In vitro level of metabolite in mice liver microsomes at 2 hours; ND is Not Detected (< 8 ug/vessel). In a few lines:
as §2

The species named for series [4] is Mus musculus. Briefly: In vitro level of metabolite in mice liver microsomes at 3 hours (heat inactivated control); ND is Not Detected (< 8 ug/vessel). The essentials:
(§3)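 Control in which mouse (male ICR) liver 12500g supernatant was heat-inactivated before phencyclidine and cofactors were added. It was then incubated at 37 °C under 100% O2 with shaking alongside the test samples. Metabolites were quantified by GLC or HPLC against internal standards (N-benzylphenylalanine or ketamine), calibrated by spiking.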

For series [5], the species on record is Mus musculus. Briefly: In vitro level of metabolite in mice liver microsomes at 3 hours; ND is Not Detected (< 8 ug/vessel). The essentials: as §2
The species entered for series [6] is Mus musculus. Briefly: In vitro level of metabolite in mice liver microsomes at 1 hour. The essentials:
as §2

Series [7] is filed under the species Mus musculus. Briefly: In vitro level of metabolite in mice liver microsomes at 2 hours. In a few lines:
as §2

For series [8], the species on record is Mus musculus. The series can be described thus: In vitro level of metabolite in mice liver microsomes at 3 hours. The essentials:
as §2

The species named for series [9] is Mus musculus. Briefly: In vitro level of metabolite in mice liver microsomes at 0 hours; ND is […] (< 2 ug/vessel). In a few lines: as §1
For series [10], the species on record is Mus musculus. The series can be described thus: In vitro level of metabolite in mice liver microsomes at 3 hours (heat inactivated control); ND is Not Detected (< 2 ug/vessel). The essentials:
as §3

Series [11] is filed under the species Mus musculus. The series can be described thus: In vitro level of metabolite in mice liver microsomes at 3 hours (heat inactivated control); ND is Not Detected (< 8 ug/ vessel). The essentials: as §3

Regarding `O=C1CCCCN1C1(c2ccccc2)CCCCC1`, the Metabolite levels result in the series listed under Mus musculus [1], in the series filed under Mus musculus [2], in the series filed under Mus musculus [3], in the series filed under Mus musculus [4] and in the series filed under Mus musculus [5] was “Not detected” each time.

Regarding `OC1CCN(C2(c3ccccc3)CCCCC2)CC1`, the values for the Metabolite levels in the series filed under Mus musculus [6], in the series filed under Mus musculus [7] and in the series listed under Mus musculus [8] were 9.3 µg, 9.2 µg and 10.3 µg, respectively.

For the molecule `OCCCCCNC1(c2ccccc2)CCCCC1`, the Metabolite levels entry in the series listed under Mus musculus [9] is “Not detected”; in the series listed under Mus musculus [6], 2.8 µg; in the series listed under Mus musculus [7], 2.4 µg; in the series listed under Mus musculus [10] it was “Not detected”; in the series listed under Mus musculus [8], 1.4 µg.

Regarding `Cl.O=C(O)CCCCNC1(c2ccccc2)CCCCC1`, the Metabolite levels result in the series listed under Mus musculus [1] is “Not detected”; in the series listed under Mus musculus [6], 110 µg; in the series filed under Mus musculus [7], 123 µg; in the series filed under Mus musculus [11], “Not detected”; in the series listed under Mus musculus [8] it was 135 µg.

Source of the values: ChEMBL document CHEMBL1122932, “Metabolism of phencyclidine. The role of the carbinolamine intermediate in the formation of lactam and amino acid metabolites of nitrogen heterocycles” (J Med Chem, 1985).
